Results from ChEMBL document CHEMBL2034980, “N⁴-Phenyl-substituted 2-acetylpyridine thiosemicarbazones: cytotoxicity against human tumor cells, structure-activity relationship studies and investigation on the mechanism of action” (Bioorg Med Chem, 2012).

Assays:
T98G = assay: Cytotoxicity against human T98G cells expressing mutant p53 after 48 hrs by MTT assay; type: functional, cell-based
Outline: (§1)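 MTT assay. Cells were grown in DMEM with 10% FBS and penicillin/streptomycin at 37 °C under 5% CO2, seeded at 1–2×10^3 cells/well and treated 12 h later with 1×10^-12 to 1×10^-5 M ([…] from DMSO stock, final DMSO <0.5%) for 48 h. MTT was added at 0.5 mg mL⁻¹, formazan dissolved in DMSO and read at 570 nm. IC50 is the concentration giving 50% cytotoxicity. Quadruplicates, ≥3 independent experiments.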

[1] = Cytotoxicity against human U87 cells expressing wild-type p53 after 48 hrs by MTT assay; type: functional, cell-based, U-87MG ATCC; conditions: U-87 MG; outline: as §1
MCF7 = assay: Cytotoxicity against human MCF7 cells after 48 hrs by MTT assay; type: functional, cell-based; conditions: MCF7, 48 h; outline: as §1

| SMILES | IC50 (T98G; read-out: pIC50 (converted)) | IC50 ([1]; read-out: pIC50 (converted)) | IC50 (MCF7; read-out: pIC50 (converted)) | IC50 (T98G; read-out: IC50) | IC50 ([1]; read-out: IC50) | IC50 (MCF7; read-out: IC50) |
| --- | --- | --- | --- | --- | --- | --- |
| C/C(=N\NC(=S)Nc1ccccc1F)c1ccccn1 | 3.1 nM | 5 nM | 0.39 nM |  |  |  |
| C/C(=N\NC(=S)Nc1ccc(F)cc1)c1ccccn1 | 17 nM | 10 nM | 1.2 nM |  |  |  |
| C/C(=N\NC(=S)Nc1ccccc1Cl)c1ccccn1 | 1.1 nM | 2.6 nM | 0.16 nM |  |  |  |
| C/C(=N\NC(=S)Nc1ccccc1)c1ccccn1 | 6.81 nM | 1.4 nM | 0.18 nM |  |  |  |
| C/C(=N/NC(=S)Nc1ccc(F)cc1)c1ccccn1 | 17 nM | 10 nM | 1.2 nM |  |  |  |
| C/C(=N\NC(=S)Nc1cccc(Cl)c1)c1ccccn1 | 1 nM | 31 nM | 24 nM |  |  |  |
| C/C(=N\NC(=S)Nc1ccc([N+](=O)[O-])cc1)c1ccccn1 | 140 nM | 160 nM | 52 nM |  |  |  |
| C/C(=N\NC(=S)Nc1cccc([N+](=O)[O-])c1)c1ccccn1 | 140 nM | 69 nM | 38 nM |  |  |  |
| C/C(=N\NC(=S)Nc1cccc(F)c1)c1ccccn1 | 12 nM | 18 nM | 8.99 nM |  |  |  |
| C/C(=N/NC(=S)Nc1cccc(F)c1)c1ccccn1 | 12 nM | 18 nM | 8.99 nM |  |  |  |
| C/C(=N/NC(=S)Nc1ccccc1Cl)c1ccccn1 | 1.1 nM | 2.6 nM | 0.16 nM |  |  |  |
| C/C(=N/NC(=S)Nc1ccc(I)cc1)c1ccccn1 | 64 nM | 59 nM | 6.61 nM |  |  |  |
| C/C(=N\NC(=S)Nc1ccccc1[N+](=O)[O-])c1ccccn1 | 6.61 nM | 4.3 nM | 5.7 nM |  |  |  |
| C/C(=N/NC(=S)Nc1ccc(Cl)cc1)c1ccccn1 | 5.9 nM | 1.7 nM | 8.49 nM |  |  |  |
| COc1cc([C@@H]2c3cc4c(cc3[C@@H](O[C@@H]3O[C@@H]5CO[C@@H](C)O[C@H]5[C@H](O)[C@H]3O)[C@H]3COC(=O)[C@H]23)OCO4)cc(OC)c1O [ETOPOSIDE] |  |  |  | 460 nM | 620 nM | 480 nM |
